Measurements from article PMC2219267 (The Journal of General Physiology, 1996).

Tests used:
band 3 [1] = molecular target: T1, band 3 (Homo sapiens, UniProt P02730); assay: 125I iodide influx into red blood cells; assay type: cell-based
T1 sequence (P02730 1-911): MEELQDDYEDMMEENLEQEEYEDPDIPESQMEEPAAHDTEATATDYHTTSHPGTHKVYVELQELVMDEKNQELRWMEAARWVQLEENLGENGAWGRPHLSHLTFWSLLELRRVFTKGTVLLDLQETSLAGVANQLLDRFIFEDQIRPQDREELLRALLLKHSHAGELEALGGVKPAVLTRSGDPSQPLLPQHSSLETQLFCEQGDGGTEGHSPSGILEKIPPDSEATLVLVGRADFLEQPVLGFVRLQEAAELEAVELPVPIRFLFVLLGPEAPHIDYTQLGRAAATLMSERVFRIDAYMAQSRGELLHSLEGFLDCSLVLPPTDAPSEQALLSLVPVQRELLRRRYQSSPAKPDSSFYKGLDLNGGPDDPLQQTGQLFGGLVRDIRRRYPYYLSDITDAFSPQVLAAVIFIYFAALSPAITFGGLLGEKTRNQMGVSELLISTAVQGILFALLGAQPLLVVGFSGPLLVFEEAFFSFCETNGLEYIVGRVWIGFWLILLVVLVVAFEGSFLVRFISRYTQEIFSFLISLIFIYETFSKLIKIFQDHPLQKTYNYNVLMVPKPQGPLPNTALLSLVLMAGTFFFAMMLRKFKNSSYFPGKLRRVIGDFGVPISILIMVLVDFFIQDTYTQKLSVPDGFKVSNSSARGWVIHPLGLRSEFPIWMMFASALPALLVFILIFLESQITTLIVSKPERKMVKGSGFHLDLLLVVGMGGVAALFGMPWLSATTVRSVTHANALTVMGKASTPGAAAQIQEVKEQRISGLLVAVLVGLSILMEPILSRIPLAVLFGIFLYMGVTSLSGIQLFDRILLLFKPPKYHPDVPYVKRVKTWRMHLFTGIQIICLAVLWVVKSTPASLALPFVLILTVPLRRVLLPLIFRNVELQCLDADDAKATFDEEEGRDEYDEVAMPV
Summary of the method: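 Heparinised human blood was washed three times in 150 KH (150 mM KCl, 24 mM sucrose, 20 mM Hepes, pH 7.2 at 0°C), with white cells aspirated, then held at 50% hematocrit. DIDS-treated cells received a 2 mM DIDS stock. Media mixed sucrose, KCl and KI with 5 mM buffer. Above pHo 11, cells were nystatin-loaded to 300 mM Cl-, and CAPS-buffered media were used.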

band 3 [2] = molecular target: T1, band 3; conditions: cited from earlier work

For [I-].[K+] [iodide, potassium iodide], the “I- influx as % of Cl- efflux” value (band 3 [1]; no citrate, [Clo] 0.28 mM, [Io] 2.2 mM, 0°C) was “less than 6%”, the “half-saturation concentration for Io activation of I- influx” value (band 3 [1]; pH 10.6, 1.65 mM [Clo]) was 26.4 ± 1.8 mM and the “I- influx as % of Cl- efflux” value (band 3 [1]; pH 11.5, 53 mM [Io], 16.5 mM [Clo]) was 16%. For the same compound, the “I- influx as % of Cl- efflux” value (band 3 [1]; pHo 10.6, 1.65 mM [Clo], up to 15 mM [Io]) was “less than 10%”, the “transport rate relative to Cl-” value (band 3 [2]; 0°C, pH 7.4, ref Dalmark and Wieth, 1972) was 260 times slower and the “1/R, ratio of dissociation constants alkaline/neutral state” value (band 3 [2]; ref Bjerrum (1992)) was 35.8. The “R = K++I/K+I, ratio of I- dissociation constants for neutral and alkaline forms” value (band 3 [2]; ref Bjerrum (1992)) was 0.0279.
